Data: ChEMBL document CHEMBL2385063, “Identification of 2-(2-(1-naphthoyl)-8-fluoro-3,4-dihydro-1H-pyrido[4,3-b]indol-5(2H)-yl)acetic acid (setipiprant/ACT-129968), a potent, selective, and orally bioavailable chemoattractant receptor-homologous molecule expressed on Th2 cells (CRTH2) antagonist” (J Med Chem, 2013)
Active and inactive are the calls of the source. No cut-off for these calls is given here.

Tests used:
[1] = target: T1, G-protein coupled receptor (Canis lupus familiaris) (UniProt Q2A652); experiment: Antagonist activity at dog CRTH2 receptor assessed as inhibition of calcium flux by cell-based FLIPR assay; type: functional
T1 sequence (whole entry): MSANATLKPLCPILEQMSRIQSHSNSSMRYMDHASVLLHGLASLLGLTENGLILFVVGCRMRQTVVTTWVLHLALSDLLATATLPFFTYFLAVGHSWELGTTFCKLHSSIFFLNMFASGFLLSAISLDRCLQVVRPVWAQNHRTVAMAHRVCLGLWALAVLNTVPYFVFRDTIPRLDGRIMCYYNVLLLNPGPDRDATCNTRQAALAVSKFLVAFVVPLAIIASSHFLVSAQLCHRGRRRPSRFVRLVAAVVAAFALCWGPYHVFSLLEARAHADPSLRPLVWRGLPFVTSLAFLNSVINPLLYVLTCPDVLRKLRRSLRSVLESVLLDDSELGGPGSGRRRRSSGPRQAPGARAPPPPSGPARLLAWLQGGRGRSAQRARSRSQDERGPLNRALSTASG

Thromboxane A2 receptor = target: T2, Thromboxane A2 receptor (Homo sapiens, UniProt P21731); experiment: Antagonist activity at human prostanoid TP2 receptor expressed in HEK293 cells assessed as inhibition of calcium flux after 30 to 40 mins by FLIPR assay; type: functional, cell-based
T2 sequence (P21731 whole entry): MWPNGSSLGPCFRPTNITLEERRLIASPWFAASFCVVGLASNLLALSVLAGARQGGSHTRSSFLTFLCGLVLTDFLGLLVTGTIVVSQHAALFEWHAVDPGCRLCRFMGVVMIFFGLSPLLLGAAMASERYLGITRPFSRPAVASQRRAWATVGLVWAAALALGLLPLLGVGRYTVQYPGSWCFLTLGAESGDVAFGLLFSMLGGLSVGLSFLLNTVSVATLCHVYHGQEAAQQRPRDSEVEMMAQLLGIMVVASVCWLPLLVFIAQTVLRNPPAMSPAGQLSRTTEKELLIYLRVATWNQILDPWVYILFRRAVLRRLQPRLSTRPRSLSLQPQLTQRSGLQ

[2] = target: T3, Prostaglandin D2 receptor 2 (Mus musculus) (UniProt Q9Z2J6); experiment: Antagonist activity at mouse CRTH2 receptor assessed as inhibition of calcium flux by cell-based FLIPR assay; type: functional
T3 sequence (whole entry): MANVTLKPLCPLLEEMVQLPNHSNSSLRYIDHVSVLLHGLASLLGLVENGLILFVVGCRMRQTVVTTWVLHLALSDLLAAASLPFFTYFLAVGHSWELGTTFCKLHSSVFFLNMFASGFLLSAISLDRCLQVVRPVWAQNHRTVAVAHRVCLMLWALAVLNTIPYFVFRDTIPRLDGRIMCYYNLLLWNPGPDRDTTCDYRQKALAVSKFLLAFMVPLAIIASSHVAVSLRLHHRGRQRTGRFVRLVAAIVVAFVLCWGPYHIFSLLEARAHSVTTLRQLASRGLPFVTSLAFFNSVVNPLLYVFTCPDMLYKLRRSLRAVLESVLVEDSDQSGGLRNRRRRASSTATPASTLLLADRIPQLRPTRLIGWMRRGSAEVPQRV

[3] = Protein binding in plasma (unknown origin); type: ADME, cell-free; settings: read-out: PPB
[4] = target: T4, Prostaglandin D2 receptor 2 (Homo sapiens) (UniProt Q9Y5Y4); experiment: Selectivity factor, ratio of IC50 for recombinant human CRTH2 receptor in presence of human serum albumin to IC50 for recombinant human CRTH2 receptor in absence of human serum albumin
T4 sequence (whole entry): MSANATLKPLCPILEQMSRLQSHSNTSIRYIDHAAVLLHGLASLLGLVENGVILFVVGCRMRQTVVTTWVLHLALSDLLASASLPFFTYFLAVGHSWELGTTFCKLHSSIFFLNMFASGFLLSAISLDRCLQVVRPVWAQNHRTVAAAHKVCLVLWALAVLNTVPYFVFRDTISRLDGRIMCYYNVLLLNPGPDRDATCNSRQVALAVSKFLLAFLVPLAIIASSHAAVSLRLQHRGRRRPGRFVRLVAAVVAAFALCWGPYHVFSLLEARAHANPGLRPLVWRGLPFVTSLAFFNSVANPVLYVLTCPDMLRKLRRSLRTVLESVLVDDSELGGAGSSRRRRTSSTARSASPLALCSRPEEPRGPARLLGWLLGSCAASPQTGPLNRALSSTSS
Procedure, shortened: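 Competitive [³H]PGD₂ (2.5 nM) displacement on membranes from HEK-293 cells stably expressing hCRTh2. Buffer C was 50 mM Tris, pH 7.4, 100 mM NaCl, 1 mM EDTA and 0.1% BSA, run with or without 0.5% HSA. Membrane was 80 μg protein/well, incubated 90 min at room temperature, then filtered and counted by scintillation. Nonspecific binding was taken with 10 μM PGD₂. f_HSA = IC₅₀(HSA)/IC₅₀(buffer).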

[5] = target: T5, Prostaglandin E2 receptor EP1 subtype (Homo sapiens, UniProt P34995); experiment: Antagonist activity at human prostanoid EP1 receptor expressed in CHOK1 cells assessed as inhibition of PGE2-induced calcium flux after 60 mins by FLIPR assay; type: functional, cell-based, CHO-K1
T5 sequence (P34995 whole entry): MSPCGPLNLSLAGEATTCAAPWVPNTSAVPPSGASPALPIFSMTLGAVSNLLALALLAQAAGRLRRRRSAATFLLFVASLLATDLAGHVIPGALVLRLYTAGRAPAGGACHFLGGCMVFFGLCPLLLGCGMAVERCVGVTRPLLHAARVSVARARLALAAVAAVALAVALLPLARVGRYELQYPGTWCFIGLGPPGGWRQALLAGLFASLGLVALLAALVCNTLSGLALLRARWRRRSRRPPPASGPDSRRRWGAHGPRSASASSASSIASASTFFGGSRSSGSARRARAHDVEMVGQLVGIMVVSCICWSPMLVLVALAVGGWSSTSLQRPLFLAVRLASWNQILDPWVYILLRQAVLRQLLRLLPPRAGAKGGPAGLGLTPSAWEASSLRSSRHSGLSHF

[6] = target: T6, Prostaglandin D2 receptor 2 (Homo sapiens, UniProt Q9Y5Y4); experiment: Displacement of [3H]PGD2 from recombinant human CRTH2 receptor expressed in HEK293 cell membranes after 90 mins by scintillation counting analysis
T6 sequence (Q9Y5Y4 whole entry): T4 sequence (whole entry)
Procedure, shortened: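 Membranes from HEK293 cells expressing hCRTH2 (80 μg protein/well) in Tris pH 7.4 buffer with NaCl, EDTA, 0.1% BSA were incubated with 2.5 nM [3H]PGD2 for 90 min at room temperature. Nonspecific binding was defined with 10 μM PGD2. Samples were filtered on PEI-soaked GF/C and read by scintillation counting.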

Row | SMILES | inhibition [1] | IC50 (Thromboxane A2 receptor) [µM] | inhibition [2] | fraction unbound [3] | Ratio IC50 [4] | IC50 [5] [µM] | IC50 [6] [µM]
1 | O=C(O)Cn1c2c(c3cc(C(F)(F)F)ccc31)CN(C(=O)c1ccccc1)CC2 | Active | > 25 | Active | < 0.03 | 6 | > 25 | 0.009
2 | O=C(O)Cn1c2c(c3ccccc31)CN(C(=O)c1cccc3ccccc13)CC2 | inactive | > 25 |  | < 0.03 | 47 | > 25 | 0.009
3 | O=C(O)Cn1c2c(c3cc(F)cc(Cl)c31)CN(C(=O)c1cccc(Cl)c1)CC2 | Active | > 25 | Active | < 0.03 | 1 | > 25 | 0.19
4 | O=C(O)Cn1c2c(c3cc(F)ccc31)CN(C(=O)Cc1cccc3ccccc13)CC2 | Active | > 25 | Active | < 0.03 | 45 | > 25 | 0.004
5 | O=C(O)Cn1c2c(c3cc(F)ccc31)CN(C(=O)c1cccc(Cl)c1)CC2 | inactive | > 25 |  | < 0.03 | 7 | > 25 | 0.009
6 | COc1ccc2c(c1)c1c(n2CC(=O)O)CCN(C(=O)c2ccccc2)C1 | Active | > 25 | Active | < 0.03 |  | > 25 | 0.062
7 | O=C(O)Cn1c2c(c3cc(Cl)ccc31)CN(C(=O)c1cccc3ccccc13)CC2 | Active | > 25 | Active | < 0.03 | 16 | > 25 | 0.004
8 | O=C(O)Cn1c2c(c3ccccc31)CN(C(=O)C1CCCCC1)CC2 | Active | > 25 | Active | < 0.03 |  | > 25 | 0.07
9 | O=C(O)Cn1c2c(c3cc(F)ccc31)CN(C(=O)CCc1cccc3ccccc13)CC2 | Active | > 25 | Active | < 0.03 | 3 | > 25 | 0.01
10 | CCc1ccc(-c2ccc(C(=O)N3CCc4c(c5ccccc5n4CC(=O)O)C3)cc2)cc1 | Active | > 25 | Active | < 0.03 | 2 | > 25 | 0.004
11 | O=C(O)Cn1c2c(c3cc(F)ccc31)CN(C(=O)c1cccs1)CC2 | Active | > 25 | Active | < 0.03 | 3 | > 25 | 0.004
12 | Cc1ccc2c(c1)c1c(n2CC(=O)O)CCN(C(=O)c2cccc3ccccc23)C1 | Active | > 25 | Active | < 0.03 | 38 | > 25 | 0.005
13 | O=C(O)Cn1c2c(c3cc(F)ccc31)CN(C(=O)c1cccc3ccccc13)CC2 [SETIPIPRANT] | inactive | > 25 |  | < 0.03 | 57 | > 25 | 0.006
14 | CC(C)c1ccc2c(c1)c1c(n2CC(=O)O)CCN(C(=O)c2ccccc2)C1 | Active | > 25 | Active | < 0.03 |  | > 25 | 0.042
15 | CCc1ccc(-c2ccc(C(=O)N3CCc4c(c5cccc(Cl)c5n4CC(=O)O)C3)cc2)cc1 | Active | > 25 | Active | < 0.03 | 4 | > 25 | 0.023
16 | O=C(O)Cn1c2c(c3ccccc31)CN(C(=O)c1ccccc1)CC2 | Active |  | Active | < 0.03 | 1 | > 25 | 
17 | O=C(O)Cn1c2c(c3cc(C(F)(F)F)ccc31)CN(C(=O)c1cccc3ccccc13)CC2 | Active | > 25 | Active | < 0.03 | 6 | > 25 | 0.011
18 | O=C(O)Cn1c2c(c3cc(F)ccc31)CN(C(=O)Cc1c[nH]c3ccccc13)CC2 | Active | > 25 | Active | < 0.03 | 7 | > 25 | 0.005
19 | O=C(O)Cn1c2c(c3ccccc31)CN(C(=O)c1cccc(Cl)c1)CC2 | Active | > 25 | Active | < 0.03 | 3 | > 25 | 0.01
20 | O=C(O)Cn1c2c(c3cc(F)cc(Cl)c31)CN(C(=O)c1cccc3ccccc13)CC2 | Active | > 25 | Active | < 0.03 | 7 | > 25 | 0.07
